Where “and” joins values, the source holds several entries; their conditions need not be identical. Equal entries are not always repeated. The whole screen tested about 360,000 compounds, of which about 500 (0.14%) were called active.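 The calls were made as follows: active = mean inhibition of at least 70% across replicates, with every replicate also reaching that level; inconclusive = mean inhibition reaches 70% but some replicates fall short; inactive = mean inhibition below 70%.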 Many of the other results were omitted from the sample, so actives are more common in it than they were. Some compounds were tested as several samples or in several runs, with calls that do not always agree.
target: Protein S100-A4 (Homo sapiens) (UniProt P26447); test: inhibitors of S100A4-myosin IIA peptide binding, primary screen, biochemical, fluorescence polarization, TAMRA-MyoIIA peptide (AID 652163); conditions: at 10.7 µM, stronger effect = higher value
Sequence (P26447 whole entry, looked up): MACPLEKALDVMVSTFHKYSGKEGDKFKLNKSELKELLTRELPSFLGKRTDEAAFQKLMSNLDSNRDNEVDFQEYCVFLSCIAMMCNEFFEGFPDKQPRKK
Outline: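 Test system – S100A4 monomer (human) · Compound – single-point compound testing · Schedule – 5 min incubation before reading · Probe or stimulus – TAMRA-labelled myosin IIA heavy-chain peptide probe, 5 nM · Benchmarks – neutral control DMSO, positive control TFP · Medium – Calcium-containing HEPES buffer, pH 7.2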

SMILES | inhibition
O=C(Nc1cccc(C(F)(F)F)c1)c1ccc(N2CCNCC2)c([N+](=O)[O-])c1 | -2.54% (inactive)
CC(=O)N(C)C[C@@H]1Oc2cc(-c3cccc(F)c3)ccc2S(=O)(=O)N([C@H](C)CO)C[C@H]1C | -20.8% (inactive)
C[C@H]1CN([C@@H](C)CO)C(=O)CCCn2cc(nn2)CO[C@@H]1CN(C)S(=O)(=O)c1cccs1 | 1.44% (inactive) and -0.084% (inactive)
O=C(C[C@H]1CC[C@H]2[C@@H](COC[C@@H](O)CN2C(=O)Nc2ccc(C(F)(F)F)cc2)O1)NC1Cc2ccccc2C1 | 9.1% (inactive)
O=C(c1cnccn1)N1CC(=O)N2[C@H](C1)[C@@H](c1ccc(C#CC3CCCC3)cc1)[C@@H]2CO | -1.65% (inactive)
COc1ccc2c(c1)C=CC1(O2)N(CCO)c2ccccc2C1(C)C (centres undefined) | 97.1% (active)
C[C@H](CO)N1C[C@H](C)[C@H](CN(C)S(=O)(=O)c2cccs2)OCCCC[C@H](C)Oc2ccc(NC(=O)CCCN(C)C)cc2C1=O | 1.4% (inactive)
CS(=O)(=O)Nc1ccc2c(c1)[C@H]1C[C@H](CC(=O)NC3CCCC3)O[C@@H](CO)[C@H]1O2 | 5.62% (inactive)
COc1ccc(CCNC(=O)CN(c2ccccc2)S(=O)(=O)c2ccccc2)cc1 | 0.0805% (inactive)
C[C@@H]1CN([C@H](C)CO)C(=O)c2cccc(NS(=O)(=O)c3ccc(Cl)cc3)c2O[C@H]1CN(C)C(=O)NC1CCCCC1 | 3.25% (inactive)
C[C@@H]1CCCCO[C@H](CN(C)C(=O)Nc2ccc3c(c2)OCO3)[C@H](C)CN([C@H](C)CO)C(=O)c2cc(NS(C)(=O)=O)ccc2O1 | -0.157% (inactive)
CCCC(O)C#Cc1cnc2c(c1)C(=O)N([C@H](C)CO)C[C@H](C)[C@H](CN(C)S(=O)(=O)c1ccc(C#N)cc1)O2 (some centres undefined) | -4.33% (inactive)
COc1cccc(NC(=O)c2ccc3c(SCC(=O)O)c4c(nc3c2)CCCC4)c1 | 6.49% (inactive)
CCCC(=O)Nc1ccc2c(c1)OC[C@H](C)N(CCC(F)(F)F)C[C@@H](C)[C@H](OC)CN(C)C2=O | -10.8% (inactive)
O=C(NCC1CC1)[C@@H]1[C@@H](CO)[C@@H]2Cn3c(ccc(-c4ccccc4)c3=O)[C@H]1N2C(=O)C1CC1 | 5.45% (inactive)
O=C(Nc1ccc(F)cc1)N1C[C@H]2[C@@H](c3ccccc31)[C@@H](CO)N2Cc1cocn1 | -2.03% (inactive)
C[C@H]1CN([C@@H](C)CO)C(=O)CCCn2cc(nn2)CO[C@H]1CN(C)S(=O)(=O)c1ccc2ccccc2c1 | 1.04% (inactive)
O=C(NCC1CC1)[C@@H]1[C@@H](CO)[C@@H]2Cn3c(ccc(-c4ccncc4)c3=O)[C@H]1N2Cc1nccs1 | 5.95% (inactive)
COc1ccc2c3c([nH]c2c1)[C@@H](CO)N(C(=O)c1cccc(F)c1)CC31CN(C(C)=O)C1 | -5.37% (inactive)
CO[C@H]1CN(C)C(=O)c2ccc(NC(C)=O)cc2OC[C@H](C)N(C(=O)c2ccccc2)C[C@H]1C | -4.17% (inactive)

SMILES | inhibition
C[C@H]1CN([C@@H](C)CO)C(=O)c2cc(C#CC3CCCC3)cnc2O[C@H]1CN(C)C(=O)c1ccncc1 | 11.5% (inactive)
Cc1noc(C)c1S(=O)(=O)Nc1ccc2c(c1)C(=O)N([C@@H](C)CO)C[C@@H](C)[C@@H](CN(C)S(=O)(=O)c1ccccc1)OCCCC[C@H](C)O2 | -42.8% (inactive)
O=C(C[C@H]1C=C[C@H](NC(=O)CN2CCOCC2)[C@@H](CO)O1)NCc1cccc(F)c1 | 2.82% (inactive)
C[C@@H]1CN([C@H](C)CO)C(=O)CCCn2cc(nn2)CO[C@H]1CN(C)S(C)(=O)=O | -42.7% (inactive) and 116% (active) and -0.12% (inactive)
CN1C(=O)c2cc(NC(=O)C3CCC3)ccc2OC[C@@H]2O[C@@H](CC(=O)NCc3ccccc3F)CC[C@@H]21 | 88.8% (active)
CCCNC(=O)N1C[C@H](O)COC[C@H]2O[C@@H](CC(=O)NCc3ccncn3)CC[C@@H]21 | 1.59% (inactive)
CCC(=O)N1C[C@H](C)[C@H](OC)CN(C)C(=O)c2ccc(NC(=O)Nc3cccc(F)c3)cc2OC[C@@H]1C | -17.6% (inactive)
CO[C@H]1CN(C)C(=O)c2cc(NS(=O)(=O)c3ccccc3)ccc2OC[C@H](C)NC[C@@H]1C | -2.03% (inactive)
Cc1noc(C)c1NC(=O)N(C)C[C@@H]1OCCCC[C@H](C)Oc2ccc(NC(=O)CCC(F)(F)F)cc2C(=O)N([C@@H](C)CO)C[C@@H]1C | 5.68% (inactive)
CN(C)C(=O)C[C@H]1C[C@@H]2c3cc(NC(=O)NC4CCCCC4)ccc3O[C@@H]2[C@@H](CO)O1 | 12.2% (inactive)
CNC(=O)C[C@H]1CC[C@@H]2[C@H](COc3ccc(NC(=O)Nc4ccc(F)c(F)c4)cc3C(=O)N2C)O1 | -1.52% (inactive)
CCCNC(=O)N1C[C@H](C)[C@@H](OC)CN(C)C(=O)c2ccc(NS(=O)(=O)CC(F)(F)F)cc2OC[C@@H]1C | -4.41% (inactive)
C[C@@H](NC(=O)C[C@H]1C[C@@H]2c3cc(NC(=O)C4CCC4)ccc3O[C@@H]2[C@@H](CO)O1)c1ccccc1 | 8.72% (inactive)
C[C@H]1CN([C@@H](C)CO)C(=O)c2cccc(NC(=O)Nc3ccccc3)c2O[C@@H]1CN(C)C(=O)Nc1cccc2ccccc12 | 8.48% (inactive)
N#C[C@@H]1[C@H](c2ccccc2C2=CCCCC2)[C@@H](CO)N1S(=O)(=O)c1cccc(F)c1 | 124% (active)
O=C(C[C@H]1C[C@H]2c3cc(NC(=O)Nc4ccccc4)ccc3O[C@H]2[C@H](CO)O1)NC1CCCC1 | -3.39% (inactive)
CCOc1ccc(N(CC(=O)NCCc2ccc(F)cc2)S(=O)(=O)c2ccccc2)cc1 | -1.04% (inactive)
O=C([C@H]1N[C@H]2c3ccc(-c4ccccc4)c(=O)n3C[C@H]2[C@@H]1CO)N1CCOCC1 | -1.77% (inactive)
Cn1c(=O)n(C)c2cc(S(=O)(=O)Nc3ccc(F)cc3)ccc21 | 0.871% (inactive)
